From ChEMBL document CHEMBL5150073, “Photocaged DNA-Binding Photosensitizer Enables Photocontrol of Nuclear Entry for Dual-Targeted Photodynamic Therapy” (J Med Chem, 2022) come the findings set out here.

Series [1] in a line: Drug localization in cytosol of human MCF7 cells assessed as increase in bright green fluorescence of wintergreen excitation at 2 uM incubated for 1 hr in dark by EGFP filter based analysis. The class given is ADME, subcellular.
For series [2], the system named is MCF7. Description: Photocytotoxicity against human MCF7 cells cultured as […] spheroids assessed as tumor spheroid shrinkage at 10 uM incubated for 1 hr followed by washout and irradiation with 480 nm 2.3 J/cm^2 light for 15 mins with 8 J/cm^2 UV irradiation for 5 mins and incubated overnight by cell viability imaging kit based assay. The series is classed as functional. The method, boiled down: (§1)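 MCF7 spheroids (~300 μm) grown in ultralow-attachment plates. Compound added to medium at 10 μM final for 1 h, then illuminated: 480 nm (15 min, 2.3 J cm⁻²), 480 nm plus UV (5 min, 8.0 J cm⁻²), or UV only. After overnight incubation, stained with a live/dead imaging kit; dead-cell green mean intensity and spheroid diameter assessed.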

Series [3] relates to MCF7. Description: Photocytotoxicity against human MCF7 cells assessed as reduction in cell viability incubated for 1 hr followed by washout and irradiation with 480 nm 2.3 J/cm^2 light for 15 mins with 8 J/cm^2 UV irradiation for 5 mins and measured after 24 hrs by MTT assay. The class given is functional. The conditions noted are these: MCF7, light or radiation study. The gist of the method:
(§2)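 Cells (MCF7, A549, HeLa) incubated 1 h with compound (BB probes 0–32 μM, Br-DAPI 0–64 μM) and washed once. Light arms: 480 nm (15 min, 2.3 J cm⁻²) with or without UV (5 min, 8.0 J cm⁻²), or UV only; dark controls unilluminated. Cells kept overnight in growth medium, then MTT read 24 h post-treatment. CC50 taken relative to untreated cells. n = 3.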
(In general: Tetrazolium dyes change colour on reduction, which living cells bring about.)

Series [4] relates to MCF7. Description: Induction of DNA damage in human MCF7 cells assessed as double strand breaks by measuring pink foci formation in nucleus at 3 uM incubated for 2 hrs followed by irradiation with 480 nm 2.3 J/cm^2 light for 15 mins with 8 J/cm^2 UV irradiation for 5 mins by gammaH2A.X antibody/Alexa 488/DAPI staining based fluorescence analysis. The class given is functional, cell-based. The gist of the method:
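MCF7 cells treated with compound at 3 μM, then illuminated with 480 nm (15 min, 2.3 J cm⁻²) plus UV (5 min, 8.0 J cm⁻²), or with UV alone. Left 2 h, fixed, stained with Alexa 488-tagged γH2AX antibody and DAPI counterstain. Nuclear foci imaged.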

The next series deals with A549. As to the kind of experiment: Selectivity index, ratio of CC50 for photocytotoxicity against human […] cells irradiated with 480 nm 2.3 J/cm^2 light to CC50 for photocytotoxicity against human A549 cells irradiated with 480 nm 2.3 J/cm^2 light and 8 J/cm^2 UV irradiation. The class given is functional. The method, boiled down: as §2
A short description of series [5]: Drug localization in mitochondria of human MCF7 cells assessed as increase in bright green fluorescence of wintergreen excitation at 2 uM incubated for 1 hr in dark by Mitotracker green dye based analysis. The conditions noted are these: mcf7, 1 h. The class given is ADME.
Series [6] can be described thus: Stability of compound in human MCF7 cells assessed as esterase-mediated 3-bromo-2-(4-carbamimidoylphenyl)-1H-indole-6-carboxamidine release by measuring cyan fluorescence at 2 uM incubated for 1 hr followed by compound washout and further incubated for 1 hr on heated microscopic stage by DAPI filter based fluorescence analysis. The series is classed as ADME, cell-based. The settings on record: mcf7, 1 h. The method, boiled down:
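Cells incubated with compound (2 μM) for 1 h, washed once with PBS, then kept a further 1 h in the dark on a heated microscope stage. Nuclear cyan fluorescence imaged with the DAPI filter set at 0 h and 2 h time points.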

The subject of series [7] is MCF7. Description: Photocytotoxicity against human MCF7 cells assessed as reduction in cell viability incubated for 1 hr under dark condition followed by washout and measured after 24 hrs by MTT assay. The series is classed as functional. The gist of the method:
as §2

The nature of series [8]: Photorelease ability in PBS at pH 7.4 assessed as 3-bromo-2-(4-carbamimidoylphenyl)-1H-indole-6-carboxamidine release by measuring change in emission spectra at 1 uM incubated in presence of CT-DNA and irradiated with 3.1 J/cm^2 mercury lamp light for 20 mins. The series is classed as functional.
Series [9] in a line: Induction of ROS production in PBS at pH 7.4 at 1 uM irradiated with 480 nm 2.3 J/cm^2 light for 15 mins with 2-photon irradiation by DCFH2-DA probe based analysis. The series is classed as functional.
Series [10] deals with Calf thymus DNA. Description: Binding affinity to calf thymus DNA assessed as red shift in absorbance spectra at 20 uM by fluorescence based analysis. The class given is nucleic-acid assay. The settings on record: Bos taurus.
The nature of series [11]: Photorelease activity in PBS at pH 7.4 assessed as wintergreen release at 50 uM in presence of CT-DNA illuminated with 3.1 J/cm^2 480 nm illumination for 20 mins by RP-HPLC analysis. The series is classed as functional. The gist of the method: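 Samples at 50 μM in PBS pH 7.4 were either kept 3 h at 37 °C in the dark or illuminated 20 min at 480 nm (450–495 nm filter, 3.1 J cm⁻²). Analysed by RP-HPLC on a C18 analytical column with absorbance at 345 nm; retention times recorded. n = 2 independent samples.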

Series [12] is described as follows: Aqueous stability of the compound in PBS at pH 7.4 assessed as hydrolysis of carbamate to release 3-bromo-2-(4-carbamimidoylphenyl)-1H-indole-6-carboxamidine at 0.8 uM incubated for 3 hrs by fluorescence based analysis. The series is classed as physicochemical. The settings on record: buffer, pH 7.4, 3 h.
In series [13] the test system is MCF7. Description: Induction of ROS production in human MCF7 cells at 2 uM incubated for 1 hr in dark followed by irradiation with 480 nm 2.3 J/cm^2 light for 15 mins with 8 J/cm^2 UV irradiation for 5 mins by DCFH2-DA probe based analysis. The settings on record: time 80.0 min. The class given is functional, cell-based. The gist of the method: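 MCF7 cells incubated with compound (2 μM) 1 h in the dark, washed, loaded with 10 μM DCFH2DA for 30 min, washed. DCF green fluorescence imaged after 480 nm illumination (15 min, 2.3 J cm⁻²), then after added 365 nm UV (5 min, 8.0 J cm⁻²). Mean fluorescence intensity quantified.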

The test system of series [14] is MCF7. As to the kind of experiment: Photocytotoxicity against human MCF7 cells cultured as […] spheroids assessed as cell death by measuring increase in green fluorescence at 10 uM incubated for 1 hr followed by washout and irradiation with 480 nm 2.3 J/cm^2 light for 15 mins with 8 J/cm^2 UV irradiation for 5 mins and incubated overnight by cell viability imaging kit based assay. The series is classed as functional. The gist of the method:
as §1

Series [15] has as its system Calf thymus DNA. As to the kind of experiment: Binding affinity to calf thymus DNA assessed as fold change in fluorescence quenching of 3-bromo-2-(4-carbamimidoylphenyl)-1H-indole-6-carboxamidine. The class given is nucleic-acid assay. The conditions noted are these: Bos taurus.
Series [16] is described as follows: Drug uptake in human MCF7 cells cultured as […] spheroids assessed as increase in green fluorescence in nuclear background at 10 uM incubated overnight under dark condition by DAPI filter based fluorescence analysis. The settings on record: mcf7, 10 µM. The series is classed as ADME, cell-based.
The subject of series [17] is MCF7. As to the kind of experiment: Photorelease activity in human MCF7 cells assessed as wintergreen release by measuring bright green fluorescence in nucleus at 3 uM incubated for 1 hr followed by illumination with 1.6 J/cm^2 for 10 mins by EGFP filter based analysis. The conditions noted are these: mcf7, 1.167 h, time 70 min. The series is classed as ADME, cell-based. The method, boiled down:
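MCF7 cells given compound (3 μM) for 1 h, washed once with PBS, imaged. DAPI filter set (ex 350–405, em 415–470 nm) used for Br-DAPI cyan signal; EGFP filter set (ex 450–495, em 500–550 nm) used for WinterGreen green signal. Cells imaged dark, then after 480 nm illumination (10 min, 1.6 J cm⁻²).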

Active and inactive are the calls of the source. The calls are words filed in the database; no cut-off is given here.

As for `CC1=CC(C)=[N+]2C1=C(COC(=O)/N=C(\N)c1ccc3c(Br)c(-c4ccc(C(=N)N)cc4)[nH]c3c1)c1c(C)cc(C)n1[B-]2(C)C`, the Drug uptake result in series [1], in series [5] and in [16] was “Active” in each case. Also, the outcome (in the series with MCF7 [2]; in the series with MCF7 [4]; in series [9]; in the series on Calf thymus DNA [10]; in the series with MCF7 [13]; with MCF7 [14]) was Active. The CC50 (commonly the concentration that lowers cell viability or growth by half) with MCF7 [3] is 470 nM; with MCF7 [7] it was more than 10000 nM. Further, the Ratio with A549 was found to be 17. Also, the Stability result in series [6] and in series [12] was “Stable” throughout. The Drug metabolism entry is reported as “Metabolite detected” in series [8], “Metabolite not detected” in series [11] and “Metabolite_Notdetected” in the series on MCF7 [17]. The fold change (FC) with Calf thymus DNA [15] came to 4.
